Results published in ChEMBL document CHEMBL3734652, “Pyrrolo[3,4-c]pyridine-1,3(2H)-diones: A Novel Antimycobacterial Class Targeting Mycobacterial Respiration” (J Med Chem, 2015).
≈ marks a conversion by molar mass, not a printed value.

Experiments:
Liver [1] = assay: Drug metabolism in BALB/c mouse liver microsomes assessed as formation of 7-Amino-2-benzyl-4-methyl-1,3-dioxo-2,3-dihydro-1H-pyrrolo-[3,4-c]pyridine-6-carboxylic Acid at 10 uM after 1 hr by LC-MS analysis in absence of NADPH; format: ADME
[2] = tested on: Mycobacterium tuberculosis; assay: Antimicrobial activity against GFP expressing recombinant Mycobacterium tuberculosis H37RvMA under GAST/Fe medium assessed as growth inhibition after 14 days by broth microdilution method; format: functional; conditions: 336 h
[3] = tested on: Mycobacterium tuberculosis; assay: Antimicrobial activity against Mycobacterium tuberculosis H37RvMA under GAST/Fe medium assessed as growth inhibition after 14 days by alamar blue assay; format: functional; conditions: 336 h
Outline: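 Broth microdilution in GAST/Fe medium against fully virulent Mtb H37RvMa or its derived strains (cytochrome bd oxidase deletion ΔcydKO; qcrB Ala317Thr point mutant). Plates were incubated 14 days, growth was read by Alamar Blue, and MIC90 was taken as the potency value.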

[4] = Kinetic solubility in FaSSIF at pH 6.5 after 2 hours at 25 degC by shake flask method; format: physicochemical; conditions: read-out: Kinetic_solubility
[5] = Metabolic stability in human liver microsomes assessed as residual compound at 0.1 uM after 30 mins by LC-MS/MS method in presence or absence of NADPH; format: ADME; conditions: read-out: Stability
[6] = Metabolic stability in rat liver microsomes assessed as residual compound at 0.1 uM after 30 mins by LC-MS/MS method in presence or absence of NADPH; format: ADME; conditions: read-out: Stability
[7] = Metabolic stability in mouse liver microsomes assessed as residual compound at 0.1 uM after 30 mins by LC-MS/MS method in presence or absence of NADPH; format: ADME; conditions: read-out: Stability
Vero = assay: Cytotoxicity against African green monkey Vero cells assessed as cell viability by MTT assay; format: cell-based; conditions: Chlorocebus sabaeus
Outline: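 VERO kidney epithelial cells from African green monkey were exposed to compounds at concentrations up to 100 μM, and IC₅₀ was reported.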

[8] = tested on: Mycobacterium tuberculosis; assay: Antimicrobial activity against GFP expressing recombinant Mycobacterium tuberculosis H37RvMA under 7H9 medium assessed as growth inhibition after 14 days by broth microdilution method; format: functional; conditions: 336 h
[9] = tested on: Mycobacterium tuberculosis; assay: Antimicrobial activity against clinical isolates of Mycobacterium tuberculosis SAWC 2371 Haarlem under 7H9 medium assessed as growth inhibition after 14 days by alamar blue assay; format: functional; conditions: 336 h
[10] = tested on: Mycobacterium tuberculosis; assay: Antimicrobial activity against clinical isolates of Mycobacterium tuberculosis SAWC 3385 Cas1/Delhi under 7H9 medium assessed as growth inhibition after 14 days by alamar blue assay; format: functional; conditions: 336 h
[11] = tested on: Mycobacterium tuberculosis; assay: Antimicrobial activity against clinical isolates of Mycobacterium tuberculosis SAWC 3906 Atyp-beijing under 7H9 medium assessed as growth inhibition after 14 days by alamar blue assay; format: functional; conditions: 336 h
Plasma [12] = assay: Drug metabolism in C57/BL6 mouse plasma assessed as formation of 7-Amino-2-benzyl-4-methyl-1,3-dioxo-2,3-dihydro-1H-pyrrolo-[3,4-c]pyridine-6-carboxylic Acid by LC-MS analysis in absence of NADPH; format: ADME, cell-free
[13] = tested on: Mycobacterium tuberculosis; assay: Drug metabolism in supernatant of Mycobacterium tuberculosis assessed as formation of 7-Amino-2-benzyl-4-methyl-1,3-dioxo-2,3-dihydro-1H-pyrrolo-[3,4-c]pyridine-6-carboxylic Acid in absence of NADPH; format: ADME, organism-based
CHO = assay: Cytotoxicity against CHO cells assessed as cell viability by MTT assay; format: cell-based; conditions: Cricetulus griseus
Plasma [14] = assay: Drug level in C57/BL6 mouse plasma treated with ethyl 7-Amino-2-benzyl-4-methyl-1,3-dioxo-2,3-dihydro-1Hpyrrolo[3,4-c]pyridine-6-carboxylate by LC-MS analysis in absence of NADPH; format: ADME, cell-free
Liver [15] = assay: Drug level in BALB/c mouse liver microsomes treated with ethyl 7-Amino-2-benzyl-4-methyl-1,3-dioxo-2,3-dihydro-1Hpyrrolo[3,4-c]pyridine-6-carboxylate at 10 uM after 1 hr by LC-MS analysis in absence of NADPH; format: ADME
[16] = tested on: Mycobacterium tuberculosis; assay: Drug level in supernatant of Mycobacterium tuberculosis treated with Ethyl 7-Amino-2-benzyl-4-methyl-1,3-dioxo-2,3-dihydro-1Hpyrrolo[3,4-c]pyridine-6-carboxylate in absence of NADPH; format: ADME, organism-based
Liver [17] = assay: Drug level in BALB/c mouse liver microsomes treated with 7-Amino-2-benzyl-4-methyl-6-(3-methyl-1,2,4-oxadiazol-5-yl)-1H-pyrrolo[3,4-c]pyridine-1,3(2H)-dione at 10 uM after 1 hr by LC-MS analysis; format: ADME
Plasma [18] = assay: Drug metabolism in C57/BL6 mouse plasma treated with 7-Amino-2-benzyl-4-methyl-6-(3-methyl-1,2,4-oxadiazol-5-yl)-1H-pyrrolo[3,4-c]pyridine-1,3(2H)-dione by LC-MS analysis; format: ADME, cell-free

Row | Compound | Drug metabolism (Liver [1]) | MIC90 [2] | MIC90 [3] | solubility kinetic at 2 h [4] | remaining at 0.5 h, 0.1 µM [5] | remaining at 0.5 h, 0.1 µM [6] | remaining at 0.5 h, 0.1 µM [7] | IC50 (Vero) | MIC90 [8] | MIC90 [9] | MIC90 [10] | MIC90 [11] | Drug metabolism (Plasma [12]) | Drug metabolism [13] | IC50 (CHO) | Drug metabolism (Plasma [14]) | Drug metabolism (Liver [15]) | Drug metabolism [16] | Drug metabolism (Liver [17]) | Drug metabolism (Plasma [18])
1 | CCOC(=O)c1nc(C)c2c(c1N)C(=O)N(Cc1ccccc1)C2=O | metabolite_detected | 0.132 µM | < 0.156 µM | < 5 µM | 14% | 19% | 18% | > 100 µM | > 20 µM | < 0.08 µM | < 0.08 µM | < 0.08 µM | metabolite_detected | metabolite_detected |  |  |  |  |  | 
2 | Cc1nc(C(=O)O)c(N)c2c1C(=O)N(Cc1ccccc1)C2=O |  |  | 3.13 µM (≈ 0.974 µg/mL) | 177 µM (≈ 55.1 µg/mL) | 64% | 71% | 79% |  |  |  |  |  |  |  | > 100 µM | metabolite_detected | metabolite_detected | metabolite_detected | metabolite_detected | metabolite_detected
